From ChEMBL document CHEMBL3621046, “Discovery of a potent enoyl-acyl carrier protein reductase (FabI) inhibitor suitable for antistaphylococcal agent” (Bioorg Med Chem Lett, 2015)
≈ marks a conversion by molar mass, not a printed value.

Assays:
[1] = target: T1, Enoyl-[acyl-carrier-protein] reductase [NADPH] FabI (Staphylococcus aureus, UniProt Q6GI75); assay: Inhibition of Staphylococcus aureus FabI assessed as reduction in inhibition of reduction of trans-2-octenoyl N-acetylcysteamine substrate by spectrophotometry
T1 sequence (Q6GI75 whole entry): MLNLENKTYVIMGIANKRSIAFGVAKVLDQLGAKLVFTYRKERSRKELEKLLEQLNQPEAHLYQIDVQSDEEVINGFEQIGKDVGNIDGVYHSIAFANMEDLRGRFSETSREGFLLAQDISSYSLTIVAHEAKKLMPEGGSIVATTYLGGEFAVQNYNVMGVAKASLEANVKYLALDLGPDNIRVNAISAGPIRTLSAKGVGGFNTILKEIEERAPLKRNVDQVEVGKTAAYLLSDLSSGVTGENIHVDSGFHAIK

Staphylococcus aureus [2] = assay: Antibacterial activity against Staphylococcus aureus incubated for 18 hrs by agar dilution method; assay type: functional
Staphylococcus aureus [3] = assay: Antibacterial activity against methicillin-resistant Staphylococcus aureus incubated for 18 hrs by agar dilution method; assay type: functional
Outline: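 Agar dilution. Strains were grown 18 h at 37 °C with shaking in Fleisch extract broth (beef extract 1%, peptone 1%, NaCl 0.3%, Na₂HPO₄ 0.2%, pH 7.4–7.5), then diluted 100-fold. Plates incubated 37 °C, 18 h. MIC is the lowest concentration preventing growth.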

| Structure (SMILES) | IC50 [1] | MIC (Staphylococcus aureus [2]) | MIC (Staphylococcus aureus [3]) |
| --- | --- | --- | --- |
| Cc1ccc(Oc2coc(/C=C/c3ccoc3)cc2=O)c(C)c1 | 2.29 µM | > 20 mg/L | – |
| O=c1cc(COc2ccccc2)n(C2CC2)cc1Oc1cccc(Cl)c1Cl | 1.5 µM | 3.12 mg/L (≈ 7.77 µM) | 6.25 mg/L (≈ 15.5 µM) |
| O=c1cc(COc2ccccc2)[nH]cc1Oc1c(Cl)cccc1Cl | 4.98 µM | 3.12 mg/L (≈ 8.63 µM) | 3.12 mg/L (≈ 8.63 µM) |
| Cn1cc(Oc2c(Cl)cccc2Cl)c(=O)cc1COc1ccccc1 | 0.72 µM | 0.195 mg/L (≈ 0.518 µM) | 0.195 mg/L (≈ 0.518 µM) |
| O=c1cc(COc2ccccc2)n(C2CC2)cc1Oc1c(Cl)cccc1Cl | 6.43 µM | 3.12 mg/L (≈ 7.77 µM) | 3.12 mg/L (≈ 7.77 µM) |
| O=c1cc(COc2ccccc2)[nH]cc1Oc1cccc([N+](=O)[O-])c1Cl | 11.7 µM | > 20 mg/L | – |
| Cn1cc(Oc2cccc([N+](=O)[O-])c2Cl)c(=O)cc1COc1ccccc1 | 0.66 µM | 0.781 mg/L (≈ 2.02 µM) | 3.12 mg/L (≈ 8.08 µM) |
| O=c1cc(COc2ccccc2)n(C2CC2)cc1Oc1cccc([N+](=O)[O-])c1Cl | 17.6 µM | > 20 mg/L | – |
| COCc1cc(=O)c(Oc2ccc(Cl)cc2)co1 | 5.2 µM | 6.25 mg/L (≈ 23.4 µM) | – |
| O=c1cc(COc2ccccc2)occ1Oc1ccc(Cl)cc1Cl | 0.68 µM | 3.12 mg/L (≈ 8.6 µM) | 6.25 mg/L (≈ 17.2 µM) |
| Cc1cc(Cl)ccc1Oc1coc(COc2ccccc2)cc1=O | 0.45 µM | 1.56 mg/L (≈ 4.56 µM) | 6.25 mg/L (≈ 18.2 µM) |
| Cc1ccc(Oc2coc(COc3ccccc3)cc2=O)c(C)c1 | 0.38 µM | 1.56 mg/L (≈ 4.85 µM) | 1.56 mg/L (≈ 4.85 µM) |
| O=c1cc(COc2ccccc2)occ1Oc1cccc(Cl)c1Cl | 1.25 µM | 6.25 mg/L (≈ 17.2 µM) | 12.5 mg/L (≈ 34.4 µM) |
| O=c1cc(COc2ccccc2)occ1Oc1c(Cl)cccc1Cl | 1.42 µM | 6.25 mg/L (≈ 17.2 µM) | 12.5 mg/L (≈ 34.4 µM) |
| Cc1c(Oc2coc(COc3ccccc3)cc2=O)cccc1[N+](=O)[O-] | 3.52 µM | 12.5 mg/L (≈ 35.4 µM) | 12.5 mg/L (≈ 35.4 µM) |
| Cc1cc(Cl)ccc1Oc1coc(/C=C/c2ccccc2)cc1=O | 4.88 µM | > 20 mg/L | – |
| Cc1cc(Cl)ccc1Oc1coc(/C=C/c2ccoc2)cc1=O | 2.45 µM | > 20 mg/L | – |
| Cc1cc(Cl)ccc1Oc1coc(/C=C/c2ccco2)cc1=O | 3.89 µM | > 20 mg/L | – |
| Cc1cc(Cl)ccc1Oc1coc(/C=C/c2cccnc2)cc1=O | 2.94 µM | > 20 mg/L | – |
| Cc1cc(Cl)ccc1Oc1coc(/C=C/c2ccsc2)cc1=O | 3.12 µM | > 20 mg/L | – |
| Cc1cc(Cl)ccc1Oc1coc(/C=C/c2cccs2)cc1=O | 4.57 µM | > 20 mg/L | – |
| Cc1cc(Cl)ccc1Oc1coc(/C=C/c2ccc[nH]2)cc1=O | 5.82 µM | > 20 mg/L | – |
| CCC/C=C/c1cc(=O)c(Oc2ccc(Cl)cc2C)co1 | 6.44 µM | > 20 mg/L | – |
| Cc1cc(Cl)ccc1Oc1coc(/C=C/C(C)C)cc1=O | 5.78 µM | > 20 mg/L | – |
| O=c1cc(/C=C/c2ccccc2)occ1Oc1ccc(Cl)cc1Cl | 4.53 µM | > 20 mg/L | – |
| O=c1cc(/C=C/c2ccoc2)occ1Oc1ccc(Cl)cc1Cl | 1.89 µM | > 20 mg/L | – |
| O=c1cc(/C=C/c2cccnc2)occ1Oc1ccc(Cl)cc1Cl | 2.04 µM | > 20 mg/L | – |

| Structure (SMILES) | IC50 [1] | MIC (Staphylococcus aureus [2]) | MIC (Staphylococcus aureus [3]) |
| --- | --- | --- | --- |
| Cc1ccc(Oc2coc(/C=C/c3ccccc3)cc2=O)c(C)c1 | 5.33 µM | > 20 mg/L | – |
| Cc1ccc(Oc2coc(/C=C/c3cccnc3)cc2=O)c(C)c1 | 3.48 µM | > 20 mg/L | – |
| O=c1cc(/C=C/c2ccccc2)occ1Oc1cccc(Cl)c1Cl | 6.73 µM | > 20 mg/L | – |
| O=c1cc(/C=C/c2ccoc2)occ1Oc1cccc(Cl)c1Cl | 5.68 µM | > 20 mg/L | – |
| O=c1cc(/C=C/c2cccnc2)occ1Oc1cccc(Cl)c1Cl | 3.44 µM | > 20 mg/L | – |
| O=c1cc(/C=C/c2ccccc2)occ1Oc1c(Cl)cccc1Cl | 4.79 µM | > 20 mg/L | – |
| O=c1cc(/C=C/c2ccoc2)occ1Oc1c(Cl)cccc1Cl | 4.12 µM | > 20 mg/L | – |
| O=c1cc(/C=C/c2cccnc2)occ1Oc1c(Cl)cccc1Cl | 3.74 µM | > 20 mg/L | – |
| O=c1cc(COc2ccccc2)[nH]cc1Oc1ccc(Cl)cc1Cl | 1.82 µM | 0.781 mg/L (≈ 2.16 µM) | 1.56 mg/L (≈ 4.32 µM) |
| Cn1cc(Oc2ccc(Cl)cc2Cl)c(=O)cc1COc1ccccc1 | 0.12 µM | 0.195 mg/L (≈ 0.518 µM) | 0.195 mg/L (≈ 0.518 µM) |
| O=c1cc(COc2ccccc2)n(C2CC2)cc1Oc1ccc(Cl)cc1Cl | 0.48 µM | 1.56 mg/L (≈ 3.89 µM) | 1.56 mg/L (≈ 3.89 µM) |
| CCCCn1cc(Oc2ccc(Cl)cc2Cl)c(=O)cc1COc1ccccc1 | 1.25 µM | 6.25 mg/L (≈ 14.9 µM) | 6.25 mg/L (≈ 14.9 µM) |
| O=c1cc(COc2ccccc2)n(Cc2ccccc2)cc1Oc1ccc(Cl)cc1Cl | 1.42 µM | 6.25 mg/L (≈ 13.8 µM) | 12.5 mg/L (≈ 27.6 µM) |
| Cc1cc(Cl)ccc1Oc1c[nH]c(COc2ccccc2)cc1=O | 0.4 µM | 1.56 mg/L (≈ 4.57 µM) | 1.56 mg/L (≈ 4.57 µM) |
| Cc1cc(Cl)ccc1Oc1cn(C)c(COc2ccccc2)cc1=O | 0.11 µM | 0.098 mg/L (≈ 0.275 µM) | 0.098 mg/L (≈ 0.275 µM) |
| Cc1cc(Cl)ccc1Oc1cn(C2CC2)c(COc2ccccc2)cc1=O | 0.47 µM | 0.391 mg/L (≈ 1.02 µM) | 0.781 mg/L (≈ 2.05 µM) |
| CCCCn1cc(Oc2ccc(Cl)cc2C)c(=O)cc1COc1ccccc1 | 0.63 µM | 3.12 mg/L (≈ 7.85 µM) | 3.12 mg/L (≈ 7.85 µM) |
| Cc1cc(Cl)ccc1Oc1cn(Cc2ccccc2)c(COc2ccccc2)cc1=O | 0.65 µM | 3.12 mg/L (≈ 7.24 µM) | 6.25 mg/L (≈ 14.5 µM) |
| Cc1ccc(Oc2c[nH]c(COc3ccccc3)cc2=O)c(C)c1 | 1.14 µM | 0.781 mg/L (≈ 2.43 µM) | 1.56 mg/L (≈ 4.86 µM) |
| Cc1ccc(Oc2cn(C3CC3)c(COc3ccccc3)cc2=O)c(C)c1 | 3.17 µM | 0.391 mg/L (≈ 1.08 µM) | 1.56 mg/L (≈ 4.32 µM) |
| CCCCn1cc(Oc2ccc(C)cc2C)c(=O)cc1COc1ccccc1 | 1 µM | 0.781 mg/L (≈ 2.07 µM) | 1.56 mg/L (≈ 4.14 µM) |
| Cc1ccc(Oc2cn(Cc3ccccc3)c(COc3ccccc3)cc2=O)c(C)c1 | 2.69 µM | 1.56 mg/L (≈ 3.8 µM) | 3.12 mg/L (≈ 7.59 µM) |
| O=c1cc(COc2ccccc2)[nH]cc1Oc1cccc(Cl)c1Cl | 0.84 µM | 1.56 mg/L (≈ 4.32 µM) | 1.56 mg/L (≈ 4.32 µM) |
| Cn1cc(Oc2cccc(Cl)c2Cl)c(=O)cc1COc1ccccc1 | 0.22 µM | 0.195 mg/L (≈ 0.518 µM) | 0.195 mg/L (≈ 0.518 µM) |
| CC(=O)NC[C@H]1CN(c2ccc(N3CCOCC3)c(F)c2)C(=O)O1 [LINEZOLID] | – | – | 0.781 mg/L (≈ 2.32 µM) |
| Oc1cc(Cl)ccc1Oc1ccc(Cl)cc1Cl [TRICLOSAN] | – | 0.391 mg/L (≈ 1.35 µM) | – |
